Measurements published in ChEMBL document CHEMBL4715904, “Discovery of an Anion-Dependent Farnesyltransferase Inhibitor from a Phenotypic Screen” (ACS Med Chem Lett, 2021).
Activity calls are given as the source filed them. No cut-off for these calls is given here.

How the values were obtained:
[1] = molecular target: T1, Mitochondrial inner membrane m-AAA protease component AFG3L2 (Homo sapiens, UniProt Q9Y4W6); experiment: Displacement of (4-((1-neopentyl-1H-benzo[d]imidazol-2-yl)methyl)piperazin-1-yl)(1,3,5-trimethyl-1H-pyrazol-4-yl)methanone from AFG3L2 in vorinostat-stimulated human Jurkat 2C4 cells infected with latent HIV-1 by pull-down experiment based competitive binding assay; type: tissue-based
T1 sequence (Q9Y4W6 whole entry): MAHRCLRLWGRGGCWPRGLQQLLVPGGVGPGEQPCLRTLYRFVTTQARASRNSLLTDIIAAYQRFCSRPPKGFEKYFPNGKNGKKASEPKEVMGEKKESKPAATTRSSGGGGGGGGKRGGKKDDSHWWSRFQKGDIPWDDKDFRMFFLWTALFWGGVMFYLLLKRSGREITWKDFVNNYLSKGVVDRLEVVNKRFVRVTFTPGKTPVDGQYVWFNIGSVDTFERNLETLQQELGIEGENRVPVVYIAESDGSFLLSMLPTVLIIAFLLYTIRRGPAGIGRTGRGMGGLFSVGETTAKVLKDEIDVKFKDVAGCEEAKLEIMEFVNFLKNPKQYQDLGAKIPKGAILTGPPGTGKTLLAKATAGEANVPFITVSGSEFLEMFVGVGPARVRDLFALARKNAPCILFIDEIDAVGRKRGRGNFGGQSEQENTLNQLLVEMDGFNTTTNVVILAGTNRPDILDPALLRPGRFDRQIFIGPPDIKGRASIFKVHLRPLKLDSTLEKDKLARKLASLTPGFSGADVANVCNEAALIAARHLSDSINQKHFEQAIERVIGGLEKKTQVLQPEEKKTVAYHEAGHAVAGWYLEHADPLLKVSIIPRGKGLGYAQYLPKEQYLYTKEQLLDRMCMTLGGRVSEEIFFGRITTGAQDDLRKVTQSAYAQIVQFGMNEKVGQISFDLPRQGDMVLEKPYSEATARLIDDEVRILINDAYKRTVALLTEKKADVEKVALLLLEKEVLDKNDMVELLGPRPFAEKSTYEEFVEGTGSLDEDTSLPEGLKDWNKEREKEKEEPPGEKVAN
In short: (§1)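 Affinity matrix made by immobilizing the aminoethyl-linked probe on Sepharose beads at 5.8, 3 and 1.4 mM; beads exposed to lysates of Jurkat 2C4 cells pretreated with vorinostat (250 nM); bound proteins pulled down, with free compound competing for binding.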

[2] = tested on: Human immunodeficiency virus 1; experiment: Potentiation of vorinostat-induced reactivation of latent HIV-1 infected in human Jurkat 2C4 cells assessed as increase in HIV-1 transcription incubated for 24 hrs in presence of vorinostat by Steady-Glo luciferase reporter gene assay; type: functional, organism-based; details: Human immunodeficiency virus 1, 2C4, 24 h
[3] = Inhibition of recombinant rat FTase expressed in Escherichia coli using 3H-FPP and biotinylated-DESGPGCMSCKCVLS peptide as substrates incubated for 30 mins in presence of 5 mM pyrophosphate by scintillation proximity assay
In short: (§2)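 Cell-free FTase inhibition assay, standard protocol; anion-dependent variants repeated with added anion (dimethylallyl diphosphate at increasing concentrations, or other anions) beyond the standard-protocol level.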

[4] = tested on: Human immunodeficiency virus 1; experiment: Reactivation of latent HIV-1 infected in human Jurkat 2C4 cells assessed as increase in HIV-1 transcription incubated for 24 hrs by Steady-Glo luciferase reporter gene assay; type: functional, organism-based; details: for EC50: Human immunodeficiency virus 1, 2C4, 24 h
In short: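 Jurkat 2C4 latent HIV reporter line (minimal provirus, Tat H12L, LTR-driven luciferase); latency reversal measured as increase in luciferase luminescence in cell lysates.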

[5] = Inhibition of recombinant rat FTase expressed in Escherichia coli using 3H-FPP and biotinylated-DESGPGCMSCKCVLS peptide as substrates incubated for 30 mins in presence of 5 mM phosphate by scintillation proximity assay; in short: as §2
[6] = Inhibition of recombinant rat FTase expressed in Escherichia coli using 3H-FPP and biotinylated-DESGPGCMSCKCVLS peptide as substrates incubated for 30 mins in presence of 5 mM ATP by scintillation proximity assay; in short: as §2
[7] = molecular target: T2, Protein farnesyltransferase/geranylgeranyltransferase type-1 subunit alpha (Homo sapiens, UniProt P49354); experiment: Displacement of (4-((1-neopentyl-1H-benzo[d]imidazol-2-yl)methyl)piperazin-1-yl)(1,3,5-trimethyl-1H-pyrazol-4-yl)methanone from FNTA in vorinostat-stimulated human Jurkat 2C4 cells infected with latent HIV-1 by pull-down experiment based competitive binding assay; in short: as §1
[8] = molecular target: T3, Protein farnesyltransferase subunit beta (Homo sapiens, UniProt P49356); experiment: Displacement of (4-((1-neopentyl-1H-benzo[d]imidazol-2-yl)methyl)piperazin-1-yl)(1,3,5-trimethyl-1H-pyrazol-4-yl)methanone from FNTB in vorinostat-stimulated human Jurkat 2C4 cells infected with latent HIV-1 by pull-down experiment based competitive binding assay; type: tissue-based; in short: as §1
T3 sequence (P49356 whole entry): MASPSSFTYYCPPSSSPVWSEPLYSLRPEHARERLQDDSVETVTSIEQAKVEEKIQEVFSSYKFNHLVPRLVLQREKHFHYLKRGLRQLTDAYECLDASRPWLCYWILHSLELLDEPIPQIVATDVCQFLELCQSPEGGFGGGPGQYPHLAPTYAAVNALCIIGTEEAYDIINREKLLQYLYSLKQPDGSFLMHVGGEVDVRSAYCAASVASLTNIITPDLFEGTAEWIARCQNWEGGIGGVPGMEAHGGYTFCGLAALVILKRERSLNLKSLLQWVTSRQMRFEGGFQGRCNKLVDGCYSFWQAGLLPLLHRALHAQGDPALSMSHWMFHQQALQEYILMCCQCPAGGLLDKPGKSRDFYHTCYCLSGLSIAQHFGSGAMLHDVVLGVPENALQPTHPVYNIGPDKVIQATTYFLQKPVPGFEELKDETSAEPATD

Homo sapiens [9] = species: Homo sapiens; experiment: Binding affinity to recombinant FTase (unknown origin) assessed as change in melting temperature at 20 uM by TdF assay
[10] = Inhibition of rat recombinant FTase expressed in Escherichia coli using 3H-FPP and biotinylated-DESGPGCMSCKCVLS peptide as substrates incubated for 30 mins in presence of 5 mM thiosulfate by scintillation proximity assay; in short: as §2
[11] = molecular target: T4, NmrA-like family domain-containing protein 1 (Homo sapiens, UniProt Q9HBL8); experiment: Displacement of (4-((1-neopentyl-1H-benzo[d]imidazol-2-yl)methyl)piperazin-1-yl)(1,3,5-trimethyl-1H-pyrazol-4-yl)methanone from NMRAL1 in vorinostat-stimulated human Jurkat 2C4 cells infected with latent HIV-1 by pull-down experiment based competitive binding assay; type: tissue-based; in short: as §1
T4 sequence (Q9HBL8 whole entry, the tested form may be a part): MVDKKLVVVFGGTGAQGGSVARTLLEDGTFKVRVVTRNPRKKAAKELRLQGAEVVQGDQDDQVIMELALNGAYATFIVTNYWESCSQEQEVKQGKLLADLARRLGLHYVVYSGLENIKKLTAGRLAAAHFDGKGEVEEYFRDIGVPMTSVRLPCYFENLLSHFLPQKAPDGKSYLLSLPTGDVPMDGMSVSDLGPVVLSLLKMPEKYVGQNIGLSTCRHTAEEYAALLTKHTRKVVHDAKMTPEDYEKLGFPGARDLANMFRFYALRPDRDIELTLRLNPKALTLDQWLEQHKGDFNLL

[12] = Inhibition of recombinant rat FTase expressed in Escherichia coli using 3H-FPP and biotinylated-DESGPGCMSCKCVLS peptide as substrates incubated for 30 mins in presence of 5 mM DMA-PP by scintillation proximity assay; in short: as §2
[13] = Inhibition of recombinant rat FTase expressed in Escherichia coli using 3H-FPP and biotinylated-DESGPGCMSCKCVLS peptide as substrates incubated for 30 mins in presence of 2 mM DMA-PP by scintillation proximity assay; in short: as §2
[14] = molecular target: T2, Protein farnesyltransferase/geranylgeranyltransferase type-1 subunit alpha; experiment: Displacement of (1-(2-aminoethyl)-3,5-dimethyl-1H-pyrazol-4-yl)(4-((1-neopentyl-1H-benzo[d]imidazol-2-yl)methyl)piperazin-1-yl)methanone from FNTA in vorinostat-stimulated human Jurkat 2C4 cells infected with latent HIV-1 by pull-down experiment based competitive binding assay
[15] = Inhibition of recombinant rat FTase expressed in Escherichia coli using 3H-FPP and biotinylated-DESGPGCMSCKCVLS peptide as substrates incubated for 30 mins by scintillation proximity assay; in short: as §2
[16] = tested on: Human immunodeficiency virus 1; experiment: Potentiation of vorinostat-induced reactivation of latent HIV-1 infected in human Jurkat 2C4 cells assessed as increase in HIV-1 transcription incubated for 24 hrs in presence of vorinostat by Steady-Glo luciferase reporter gene assay relative to control; type: functional
Homo sapiens [17] = species: Homo sapiens; experiment: Binding affinity to recombinant FTase (unknown origin) assessed as melting temperature at 20 uM by TdF assay (reference value: 46.2 +/- 0.2 degreeC)
[18] = molecular target: T1, Mitochondrial inner membrane m-AAA protease component AFG3L2; experiment: Displacement of (1-(2-aminoethyl)-3,5-dimethyl-1H-pyrazol-4-yl)(4-((1-neopentyl-1H-benzo[d]imidazol-2-yl)methyl)piperazin-1-yl)methanone from AFG3L2 in vorinostat-stimulated human Jurkat 2C4 cells infected with latent HIV-1 by pull-down experiment based competitive binding assay; type: tissue-based; in short: as §1
[19] = Inhibition of recombinant rat FTase expressed in Escherichia coli using 3H-FPP and biotinylated-DESGPGCMSCKCVLS peptide as substrates incubated for 30 mins in presence of 1 mM DMA-PP by scintillation proximity assay; in short: as §2
[20] = molecular target: T4, NmrA-like family domain-containing protein 1; experiment: Displacement of (1-(2-aminoethyl)-3,5-dimethyl-1H-pyrazol-4-yl)(4-((1-neopentyl-1H-benzo[d]imidazol-2-yl)methyl)piperazin-1-yl)methanone from NMRAL1 in vorinostat-stimulated human Jurkat 2C4 cells infected with latent HIV-1 by pull-down experiment based competitive binding assay; type: tissue-based; in short: as §1
[21] = molecular target: T3, Protein farnesyltransferase subunit beta; experiment: Displacement of (1-(2-aminoethyl)-3,5-dimethyl-1H-pyrazol-4-yl)(4-((1-neopentyl-1H-benzo[d]imidazol-2-yl)methyl)piperazin-1-yl)methanone from FNTB in vorinostat-stimulated human Jurkat 2C4 cells infected with latent HIV-1 by pull-down experiment based competitive binding assay

| EC50 [2] [nM] | IC50 [3] [nM] | EC50 [4] [nM] | IC50 [5] [nM] | IC50 [6] [nM] | ΔTm (Homo sapiens [9]) [°C] | IC50 [10] [nM] | IC50 [12] [nM] | IC50 [13] [nM] | IC50 [15] [nM] | IC50 [19] [nM] | SMILES | Activity [16] [%] | further results |
| --- | --- | --- | --- | --- | --- | --- | --- | --- | --- | --- | --- | --- | --- |
| > 8000 | > 40000 | > 8000 | > 40000 | > 40000 | 2 | > 40000 | – | – | – | – | CCn1c(CN2CCN(C(=O)c3c(C)nn(C)c3C)CC2)nc2ccccc21 | – | inhibition [1]: inactive; inhibition [7]: inactive; inhibition [8]: inactive; inhibition [11]: inactive |
| 340 | 2500 | > 8000 | 1300 | 250 | 4.2 | 2100 | 500 | 900 | ≥ 20000 | 1000 | Cc1nn(C)c(C)c1C(=O)N1CCN(Cc2nc3ccccc3n2CC(C)(C)C)CC1 | 100 | Kd [14]: 340 nM; Tm (Homo sapiens [17]): 50.4 °C; Kd [18]: 19000 nM; Kd [20]: 19000 nM; Kd [21]: 475 nM |
| 1100 | – | > 8000 | – | – | – | – | – | – | – | – | CC(=O)NCCn1nc(C)c(C(=O)N2CCN(Cc3nc4ccccc4n3CC(C)(C)C)CC2)c1C | – | – |
| 170 | 70 | – | 70 | 50 | – | 50 | 70 | 100 | 50 | 40 | N#Cc1ccc(Cn2cncc2CN2CCN(c3cccc(Cl)c3)C(=O)C2)cc1 [L-778123 FREE BASE] | 100 | Activity [4]: Active |
